In paper PMC5771089 (Theranostics, 2018):
Each block holds one molecule with its values, some of them ahead of it.

How the values were obtained:
[1] = molecular target: biotinylated BSA (serum albumin) (Bos taurus, UniProt P02769); test: Kinetic binding assay by biolayer interferometry; design: species or system bovine
Outline: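 Biolayer interferometry on streptavidin biosensors. Steps: PBS baseline 60 s; biotin-BSA load (1 µg/mL) 600 s; PBS 60 s; biocytin quench (1 µg/mL) 180 s; PBS 60 s; test compound association 600 s; dissociation 600 s. Nonspecific signal subtracted, taken from BSA-loaded sensor in buffer alone and blank sensor with analyte.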

[2] = test system: HCT116/SSTR2 (SSTR2+) and HCT116 (SSTR2-) cells; test: Cell uptake/internalization; assay type: cell-based, human
Outline: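 HCT116/SSTR2 (transfected) and parental HCT116 cells grown in McCoy's 5A with 10% FBS at 37 °C, 5% CO2. 10^5 cells/well plated 24 h ahead, PBS-washed, then given 18.5 KBq/well 86Y-labelled tracer in 0.5 mL medium with 1% (w/v) HSA. At each time point: PBS wash, then 0.1 M NaOH lysis. For internalized fraction, surface tracer stripped first with 1 min glycine 50 mM/NaCl 100 mM, pH 2.8. Gamma-counted as % of added activity; triplicates; blocking at 24 h.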

[3] = test system: HCT116/SSTR2 tumor xenografts; test: In vivo PET in HCT116/SSTR2 xenografts; design: species or system mouse

Chain of biotinylated BSA (serum albumin) (P02769 25-607): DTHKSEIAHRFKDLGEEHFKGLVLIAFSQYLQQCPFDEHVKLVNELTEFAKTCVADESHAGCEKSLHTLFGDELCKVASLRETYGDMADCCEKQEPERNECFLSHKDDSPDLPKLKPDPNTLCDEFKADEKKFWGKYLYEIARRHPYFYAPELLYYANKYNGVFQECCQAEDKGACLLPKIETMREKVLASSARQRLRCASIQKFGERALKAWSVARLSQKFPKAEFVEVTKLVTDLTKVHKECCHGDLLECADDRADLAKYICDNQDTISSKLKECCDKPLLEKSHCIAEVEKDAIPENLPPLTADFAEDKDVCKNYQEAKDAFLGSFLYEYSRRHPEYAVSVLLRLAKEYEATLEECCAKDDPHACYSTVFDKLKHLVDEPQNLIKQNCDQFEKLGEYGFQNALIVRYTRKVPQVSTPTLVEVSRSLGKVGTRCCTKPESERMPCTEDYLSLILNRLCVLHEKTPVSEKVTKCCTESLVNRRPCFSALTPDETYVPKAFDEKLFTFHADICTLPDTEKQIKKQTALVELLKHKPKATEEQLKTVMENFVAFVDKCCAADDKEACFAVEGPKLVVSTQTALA

Kd [1]: 4.8 µM
SMILES: Cc1cc(-c2ccc(NC(=O)[C@H](CCCCNC(=O)CCN3C(=O)CC(SCC(=O)N[C@H](Cc4ccccc4)C(=O)N[C@H]4CSSC[C@@H](C(=O)N[C@H](C(=O)O)[C@@H](C)O)NC(=O)[C@H]([C@@H](C)O)NC(=O)[C@H](CCCCN)NC(=O)[C@@H](Cc5c[nH]c6ccccc56)NC(=O)[C@H](Cc5ccc(O)cc5)NC4=O)C3=O)NC(=O)CN3CCN(CC(=O)O)CCN(CC(=O)O)CCN(CC(=O)O)CC3)c(C)c2)ccc1N=Nc1ccc2c(S(=O)(=O)O)cc(S(=O)(=O)O)c(N)c2c1O (stereo partly drawn) [EB-TATE]

SMILES: Cc1cc(-c2ccc(NC(=O)[C@H](CCCCNC(=O)CCN3C(=O)CC(SCC(=O)N[C@H](Cc4ccccc4)C(=O)N[C@H]4CSSC[C@@H](C(=O)N[C@H](C(=O)O)[C@@H](C)O)NC(=O)[C@H]([C@@H](C)O)NC(=O)[C@H](CCCCN)NC(=O)[C@@H](Cc5c[nH]c6ccccc56)NC(=O)[C@H](Cc5ccc(O)cc5)NC4=O)C3=O)NC(=O)CN3CCN(CC(=O)O)CCN(CC(=O)O)CCN(CC(=O)O)CC3)c(C)c2)ccc1N=Nc1ccc2c(S(=O)(=O)O)cc(S(=O)(=O)O)c(N)c2c1O (stereo partly drawn) [^86Y-EB-TATE, metal not drawn]
Cell uptake (percent of added radioactivity) ([2]; HCT116/SSTR2 cells, 24 h, 18.5 KBq/well, medium with 1% (w/v) HSA, triplicate): 12.05±0.67% | Uptake/internalization in SSTR2 positive vs SSTR2 negative cells ([2]; HCT116/SSTR2 vs HCT116, 1% HSA, p < 0.001): significantly higher | Amount retained in the blood compared to ^86Y-TATE ([3]; 1 h p.i., PET quantification): 4 fold | Tumor exposure to the radioisotope (AUC) compared to ^86Y-TATE ([3]; AUC of tumor radioactivity over time, non-decay corrected data): approximately 6 fold | Increase of half-life in the blood compared to ^86Y-TATE ([3]; PET quantification, i.v. 0.92 MBq (4 nmol)): 2 fold
